Converted amounts (≈) assume the structure as drawn.
Experiments:
[1] = Thermodynamic aqueous solubility of the compound in PBS buffer at pH 6.8 after 24 hrs by HPLC analysis; type: physicochemical; details: for solubility thermodynamic at 24 h: PBS buffer, pH 6.8, read-out: Therm_solubility
Summary of the method: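 Compound was shaken in aqueous buffer at pH 6.8 for 24 h at ambient temperature; dissolved concentration was measured by HPLC.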

[2] = Cmax in Sprague-Dawley rat at 25 mg/kg, po by LC/MS analysis; type: ADME, organism-based; set-up: dose 25 mg/kg, route oral; details: in vivo
Summary of the method: (§1)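 Male Sprague-Dawley rats (180−220 g), n = 4 per route, single iv dose 5 mg/kg or oral gavage 25 mg/kg. Vehicle was 2% DMSO, 4% EtOH, 4% castor oil, 90% H2O. Orbital sinus blood was taken from 2 min to 72 h into heparinized tubes. Plasma levels were measured by LC/MS with propranolol internal standard and analysed by pharmacokinetic modelling.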

[3] = Cmax in Sprague-Dawley rat at 5 mg/kg, iv by LC/MS analysis; type: ADME, organism-based; set-up: dose 5 mg/kg, route intravenous; details: in vivo; summary of the method: as §1
[4] = Clearance in Sprague-Dawley rat at 5 mg/kg, iv by LC/MS analysis; type: ADME, organism-based; set-up: dose 5 mg/kg, route intravenous; details: in vivo; summary of the method: as §1
[5] = AUC (0 to infinity) in Sprague-Dawley rat at 25 mg/kg, po by LC/MS analysis; type: ADME, organism-based; set-up: dose 25 mg/kg, route oral, time infinity; details: plasma; summary of the method: as §1
[6] = molecular target: Epidermal growth factor receptor (Homo sapiens, UniProt P00533, L858R/T790M); experiment: Inhibition of EGFR L858R/T790M double mutant (unknown origin) after 1.5 hrs by FRET-based Z'-Lyte assay; type: protein assay
NCI-H1975 = experiment: Antiproliferative activity against human NCI-H1975 cells expressing EGFR L858R/T790M double mutant after 72 hrs by MTS assay; type: functional, cell-based; details: NCI-H1975, 72 h
[7] = AUC (0 to infinity) in Sprague-Dawley rat at 5 mg/kg, iv by LC/MS analysis; type: ADME, organism-based; set-up: time infinity, dose 5 mg/kg, route intravenous; details: plasma; summary of the method: as §1
[8] = Oral bioavailability in Sprague-Dawley rat at 25 mg/kg by LC/MS analysis; type: ADME, organism-based; details: in vivo; summary of the method: as §1
[9] = Clearance in Sprague-Dawley rat at 25 mg/kg, po by LC/MS analysis; type: ADME, organism-based; set-up: dose 25 mg/kg, route oral; details: in vivo; summary of the method: as §1

Sequence of Epidermal growth factor receptor (P00533 25-1210 T790M/L858R limits assumed): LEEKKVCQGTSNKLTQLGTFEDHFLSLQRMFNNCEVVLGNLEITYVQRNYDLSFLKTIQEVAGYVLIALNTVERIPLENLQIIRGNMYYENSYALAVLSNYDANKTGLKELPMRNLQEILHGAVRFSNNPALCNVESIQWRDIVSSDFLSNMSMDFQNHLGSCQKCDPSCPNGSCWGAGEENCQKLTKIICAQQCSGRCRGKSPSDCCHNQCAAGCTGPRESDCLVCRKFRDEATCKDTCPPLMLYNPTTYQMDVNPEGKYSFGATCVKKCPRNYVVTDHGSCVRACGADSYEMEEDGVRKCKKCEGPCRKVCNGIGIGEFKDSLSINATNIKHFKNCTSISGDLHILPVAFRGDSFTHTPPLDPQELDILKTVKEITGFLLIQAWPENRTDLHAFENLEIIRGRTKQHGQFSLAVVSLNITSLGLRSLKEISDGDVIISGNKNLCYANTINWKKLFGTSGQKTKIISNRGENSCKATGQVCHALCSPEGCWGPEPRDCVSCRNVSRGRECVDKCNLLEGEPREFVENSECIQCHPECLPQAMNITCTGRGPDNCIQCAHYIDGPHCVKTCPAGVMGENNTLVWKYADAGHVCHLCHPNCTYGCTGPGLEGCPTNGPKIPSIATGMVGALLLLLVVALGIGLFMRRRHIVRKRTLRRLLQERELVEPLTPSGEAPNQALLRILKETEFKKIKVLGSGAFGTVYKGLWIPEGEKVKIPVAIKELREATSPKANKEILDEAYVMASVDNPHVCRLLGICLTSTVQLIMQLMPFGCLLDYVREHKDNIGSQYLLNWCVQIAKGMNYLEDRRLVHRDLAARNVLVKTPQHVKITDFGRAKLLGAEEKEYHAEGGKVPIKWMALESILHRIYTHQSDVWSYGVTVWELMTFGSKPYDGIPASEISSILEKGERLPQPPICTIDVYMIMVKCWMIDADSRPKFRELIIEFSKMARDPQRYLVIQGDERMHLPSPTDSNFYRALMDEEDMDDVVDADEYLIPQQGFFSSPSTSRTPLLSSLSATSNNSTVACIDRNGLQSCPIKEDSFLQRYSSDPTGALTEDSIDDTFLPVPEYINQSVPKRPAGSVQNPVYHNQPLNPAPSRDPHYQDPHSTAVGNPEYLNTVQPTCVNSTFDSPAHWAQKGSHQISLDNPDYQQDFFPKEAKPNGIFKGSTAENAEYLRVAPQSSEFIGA

SMILES | solubility thermodynamic at 24 h [1] | Cmax [2] | Cmax [3] | clearance [4] | AUC(0-inf) [5] | IC50 [6] | IC50 (NCI-H1975) | AUC(0-inf) [7] | bioavailability [8] | CL/F [9] | Therm solubility ([1]; buffer, pH 6.8, 24 h)
C=CC(=O)N1CC[C@H](N2C(=O)N(Cc3ccccc3)Cc3cnc(Nc4ccc(N5CCN(C)CC5)cc4OC)nc32)C1 | 107 µg/mL (≈ 184 µM) | 102 ng/mL | 784 ng/mL | 240 mL/min/kg | 418 ng·h/mL | 8.8 nM | 279 nM | 359 ng·h/mL | 24% | 1040 mL/min/kg | 
C=CC(=O)N1CC[C@H](N2C(=O)N(C(C)C)Cc3cnc(Nc4ccc(N5CCN(C)CC5)cc4OC)nc32)C1 | 2490 µg/mL (≈ 4660 µM) |  |  |  |  | 864 nM | 3060 nM |  |  |  | 
C=CC(=O)N1CC[C@H](N2C(=O)N(c3ccccc3)Cc3cnc(Nc4ccc(N5CCN(C)CC5)c(OC)c4)nc32)C1 | 256 µg/mL (≈ 450 µM) | 420 ng/mL | 3410 ng/mL | 91.7 mL/min/kg | 948 ng·h/mL | 7.2 nM | 65 nM | 949 ng·h/mL | 20% | 467 mL/min/kg | 
C=CC(=O)N1CC[C@H](N2C(=O)N(C3CCCC3)Cc3cnc(Nc4ccc(N5CCN(C)CC5)cc4OC)nc32)C1 | 250 µg/mL (≈ 446 µM) |  |  |  |  | 58.7 nM | 679 nM |  |  |  | 
C=CC(=O)N1CC[C@H](N2C(=O)N(c3ccccc3)Cc3cnc(Nc4ccc(N5CCN(C)CC5)c(Cl)c4)nc32)C1 | 214 µg/mL (≈ 374 µM) |  |  |  |  | 35.6 nM | 89 nM |  |  |  | 
C=CC(=O)N1CC[C@H](N2C(=O)N(c3ccccc3)Cc3cnc(Nc4ccc(N5CCN(C)CC5)cc4)nc32)C1 | 976 µg/mL (≈ 1810 µM) | 783 ng/mL | 1520 ng/mL | 96.7 mL/min/kg | 2310 ng·h/mL | 29.1 nM | 249 nM | 857 ng·h/mL | 54% | 203 mL/min/kg | 
C=CC(=O)NC1CCC(N2C(=O)N(Cc3ccccc3)Cc3cnc(Nc4ccc(N5CCN(C)CC5)cc4OC)nc32)CC1 (centres undefined) | 18.8 µg/mL (≈ 30.8 µM) |  |  |  |  | 708 nM | 2680 nM |  |  |  | 
C=CC(=O)N1CC[C@H](N2C(=O)N(C)Cc3cnc(Nc4ccc(N5CCN(C)CC5)cc4OC)nc32)C1 | 1250 µg/mL (≈ 2470 µM) |  |  |  |  | 525 nM | 1480 nM |  |  |  | 
C=CC(=O)N1CC[C@H](N2C(=O)N(c3ccccc3)Cc3cnc(Nc4ccc(N5CCN(C)CC5)cc4OC)nc32)C1 | 1540 µg/mL (≈ 2700 µM) | 613 ng/mL | 1790 ng/mL | 86.7 mL/min/kg | 2120 ng·h/mL | 15.2 nM | 111 nM | 962 ng·h/mL | 44% | 200 mL/min/kg | 
C=CC(=O)N1CCC[C@H](N2C(=O)N(Cc3ccccc3)Cc3cnc(Nc4ccc(N5CCN(C)CC5)cc4OC)nc32)C1 | 129 µg/mL (≈ 216 µM) |  |  |  |  | 204 nM | 1560 nM |  |  |  | 
C=CC(=O)N1CC[C@H](N2C(=O)N(c3ccccc3)Cc3cnc(Nc4cccc(N5CCN(C)CC5)c4)nc32)C1 | 714 µg/mL (≈ 1330 µM) | 291 ng/mL | 1820 ng/mL | 113 mL/min/kg | 760 ng·h/mL | 97.9 nM | 523 nM | 746 ng·h/mL | 20% | 565 mL/min/kg | 
C=CC(=O)N1CCC[C@@H](N2C(=O)N(Cc3ccccc3)Cc3cnc(Nc4ccc(N5CCN(C)CC5)cc4OC)nc32)C1 | 142 µg/mL (≈ 237 µM) |  |  |  |  | 40.3 nM | 437 nM |  |  |  | 
C=CC(=O)N1CC[C@H](N2C(=O)N(c3ccccc3)Cc3cnc(Nc4ccc(CCN5CCN(C)CC5)cc4)nc32)C1 | 4350 µg/mL (≈ 7680 µM) | 232 ng/mL | 1410 ng/mL | 153 mL/min/kg | 1130 ng·h/mL | 41.3 nM | 448 nM | 561 ng·h/mL | 40% | 382 mL/min/kg | 
C=CC(=O)N1CC[C@H](N2C(=O)N(c3ccccc3)Cc3cnc(Nc4ccccc4)nc32)C1 | 3.5 µg/mL (≈ 7.95 µM) | 1670 ng/mL | 6540 ng/mL | 41.7 mL/min/kg | 4520 ng·h/mL | 235 nM | 1680 nM | 2030 ng·h/mL | 44% | 95 mL/min/kg | 
C=CC(=O)N1CC[C@H](N2C(=O)N(c3ccccc3)Cc3cnc(Nc4ccc(C5CCN(C)CC5)cc4)nc32)C1 | 310 µg/mL (≈ 577 µM) | 359 ng/mL |  |  | 1300 ng·h/mL | 16.2 nM | 311 nM |  |  | 335 mL/min/kg | 
C=CC(=O)NCCN1C(=O)N(Cc2ccccc2)Cc2cnc(Nc3ccc(N4CCN(C)CC4)cc3OC)nc21 | 96.7 µg/mL (≈ 174 µM) |  |  |  |  | > 1000 nM | > 10000 nM |  |  |  | 
C=CC(=O)N1CC[C@H](N2C(=O)N(c3ccccc3)Cc3cnc(Nc4ccc(N5CCN(C)CC5)c(F)c4)nc32)C1 | 691 µg/mL (≈ 1240 µM) | 964 ng/mL | 3260 ng/mL | 40 mL/min/kg | 3480 ng·h/mL |  |  | 2120 ng·h/mL | 33% | 122 mL/min/kg | 
C=CC(=O)Nc1cccc(N2C(=O)N(Cc3ccccc3)Cc3cnc(Nc4ccc(N5CCN(C)CC5)cc4OC)nc32)c1.CS(=O)(=O)O |  |  | 4370 ng/mL | 53.3 mL/min/kg |  |  |  | 1570 ng·h/mL |  |  | 4 µg/mL
C=CC(=O)N1CCC(N2C(=O)N(Cc3ccccc3)Cc3cnc(Nc4ccc(N5CCN(C)CC5)cc4OC)nc32)CC1 | 9.3 µg/mL (≈ 15.6 µM) |  |  |  |  | 144 nM | 546 nM |  |  |  | 
C=CC(=O)N1CC[C@H](N2C(=O)N(c3ccccc3)Cc3cnc(Nc4ccc(N5CCN(C)CC5)c(C(F)(F)F)c4)nc32)C1 | 60.9 µg/mL (≈ 100 µM) |  |  |  |  | 55.5 nM | 196 nM |  |  |  | 
C=CC(=O)N1CC[C@@H](N2C(=O)N(Cc3ccccc3)Cc3cnc(Nc4ccc(N5CCN(C)CC5)cc4OC)nc32)C1 | 199 µg/mL (≈ 341 µM) |  |  |  |  | 107 nM | 1550 nM |  |  |  | 
C=CC(=O)N1CC[C@H](N2C(=O)N(C3CCCCC3)Cc3cnc(Nc4ccc(N5CCN(C)CC5)cc4OC)nc32)C1 | 763 µg/mL (≈ 1330 µM) |  |  |  |  | 42.9 nM | 654 nM |  |  |  | 

— ChEMBL document CHEMBL3085739, “Design, synthesis, and biological evaluation of 2-oxo-3,4-dihydropyrimido[4,5-d]pyrimidinyl derivatives as new irreversible epidermal growth factor receptor inhibitors with improved pharmacokinetic properties” (J Med Chem, 2013)
